According to article PMC7610841 (Nature, 2020):
Entries after “also recorded” stand apart in the source; their conditions may differ. Values belong to the molecule of their own block, whether it stands above or below them.

Assays:
GFP-Wingless [1] = conditions: culture medium, literature; ref [6],[22]; cited from earlier work
Distal-less = conditions: overexpressed; ref [13],[14]; cited from earlier work
senseless [2] = conditions: overexpressed; ref [13],[14]; cited from earlier work
GFP-Wingless[S239A] = test: In vivo trapping of GFP-Wingless[S239A] at the surface of imaginal disc cells; parameters: species or system Drosophila; conditions: glypican overexpressed with ptc-Gal4 in imaginal discs
GFP-Wingless [3] = test: In vivo trapping of GFP-Wingless at the surface of wing imaginal disc cells; parameters: species or system Drosophila; conditions: overexpressed with ptc-Gal4 in wing imaginal discs
Procedure, shortened: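 GFP-Wingless knock-in wing discs with V5-tagged human GPC4, GPC6, GPC3 or GPC5 driven by ptc-Gal4, crossed at 25°C. Surface capture of GFP-Wingless imaged by confocal microscopy after immunostaining with Alexa-conjugated secondaries and DAPI mounting. Three independent repeats.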

senseless [4] = test: Effect of overexpression on high target gene senseless in wing discs; type: in vivo, Drosophila; conditions: driven with ptc-Gal4 in wing discs
Procedure, shortened: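 Wing discs from crosses at 25°C, with V5-tagged human glypican UAS-attB transgenes driven by ptc-Gal4 (senseless) or en-Gal4 (Distal-less). Discs immunostained with Alexa-conjugated secondaries, DAPI-mounted and imaged by confocal microscopy. Distal-less signal quantified in boxed regions and plotted separately for anterior and posterior compartments. Three independent repeats.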

[5] = Lipid binding of furin-site mutant vs wild-type Dlp^core; conditions: furin sites destroyed: K398Q, K399A, R402Q, R438Q, R441A

B1: Afamin: lipid-binding protein (protein, UniProt P43652 22-599, looked up)
Afamin: LPTQPRDIENFNSTQKFIEDNIEYITIIAFAQYVQEATFEEMEKLVKDMVEYKDRCMADKTLPECSKLPNNVLQEKICAMEGLPQKHNFSHCCSKVDAQRRLCFFYNKKSDVGFLPPFPTLDPEEKCQAYESNRESLLNHFLYEVARRNPFVFAPTLLTVAVHFEEVAKSCCEEQNKVNCLQTRAIPVTQYLKAFSSYQKHVCGALLKFGTKVVHFIYIAILSQKFPKIEFKELISLVEDVSSNYDGCCEGDVVQCIRDTSKVMNHICSKQDSISSKIKECCEKKIPERGQCIINSNKDDRPKDLSLREGKFTDSENVCQERDADPDTFFAKFTFEYSRRHPDLSIPELLRIVQIYKDLLRNCCNTENPPGCYRYAEDKFNETTEKSLKMVQQECKHFQNLGKDGLKYHYLIRLTKIAPQLSTEELVSLGEKMVTAFTTCCTLSEEFACVDNLADLVFGELCGVNENRTINPAVDHCCKTNFAFRRPCFESLKADKTYVPPPFSQDLFTFHADMCQSQNEELQRKTDRFLVNLVKLKHELTDEELQSLFTNFANVVDKCCKAESPEVCFNEESPKIGN
- release of soluble Wnt on addition of lipid-binding protein (GFP-Wingless [1]): enables the release of soluble Wnt

B2: Dlp: Drosophila glypican Dally-like protein (protein)
chain: PQVAALAAPNPAGGVAGSSIIDQFSPNCSAVTHIFQARGIDAIEIPQKPSNERVLRYCESPSVGTCCTYNMETRMAMQSRQQLEGHTKDQISRMSGILGSKATKFKDIFTALLKESRTQFNSMFIRTYGVIYERNSYVFSDLFKELETYFANGRVDLLEVMDKFFNTLYQKMFTVLNTQYTFDENYMRCVSEHMKELKPFGDVPDKLSVQIKRSFVATRTYGQALTTASEVAKKVLNVRLNADCTGALTKMQHCGACKGYTEKPCTNYCVNVIKGCLHYQHEFDSEWENFAMAMDKVAERLLGSFNIVMVVEPLNIKISEAIMNFQDSGQDITNRVFQGCGRPKLKKMKRSISPKLQGVQILNARSPVEADTLDIDETLDEAIVLRERRAAEPGSQETSAQQSQEQGVGKSGNGGGGGGGNNRRQQQRRKQQQQRRKQQNNRDDNDDDDNESGGGREPILDRIVRDIRQRVKDYKKFWSNLPHSVCSNEDIASSSDVDGMCWNGHTIDRYMHSITTEHGSNPEFTGNPASTKQTAQMASQLSHLKNAIVHLRNAYNGQDVEWSEQEELPYAGSGAGSGSGSEDDEDDDEGSGLGPFEPSHKPDVERPSVDADNDDDEDAGGRGHMPTHTSRPTSGVDDKNPLIHTTHFDQDHNDLDEDHRQLDEDEDTDAG
modifications: left off: HA, end not stated, kept
- biphasic activity in wing imaginal discs: distal-less (Distal-less): extending the range of the low target gene distal-less
- biphasic activity in wing imaginal discs: senseless (senseless [2]): inhibiting the high target gene senseless
- trapping of GFP-Wingless[S239A] (unlipidated) (GFP-Wingless[S239A]): did not detectably trap; also recorded: not GFP-Wingless[S239A]
- trapping of GFP-Wingless at the cell surface (GFP-Wingless [3]): duly trapped endogenous-level GFP-Wingless; also recorded: captures GFP-Wingless

B3: GPC6: human glypican of Dlp family; secreted ΔGPI form (amino acids 1-529) in solubilisation assays (protein)
chain: DVKARSCGEVRQAYGAKGFSLADIPYQEIAGEHLRICPQEYTCCTTEMEDKLSQQSKLEFENLVEETSHFVRTTFVSRHKKFDEFFRELLENAEKSLNDMFVRTYGMLYMQNSEVFQDLFTELKRYYTGGNVNLEEMLNDFWARLLERMFQLINPQYHFSEDYLECVSKYTDQLKPFGDVPRKLKIQVTRAFIAARTFVQGLTVGREVANRVSKVSPTPGCIRALMKMLYCPYCRGLPTVRPCNNYCLNVMKGCLANQADLDTEWNLFIDAMLLVAERLEGPFNIESVMDPIDVKISEAIMNMQENSMQVSAKVFQGCGQPKPAPALRSARSAPENFNTRFRPYNPEERPTTAAGTSLDRLVTDIKEKLKLSKKVWSALPYTICKDESVTAGTSNEEECWNGHSKARYLPEIMNDGLTNQINNPEVDVDITRPDTFIRQQIMALRVMTNKLKNAYNGNDVNFQDTSDESSGSGSGSGCMDDVCPTEFEFVTTEAPAVDPDRREVDS
modifications: left off: V5, internal (immediately after the signal peptide), state not stated
- trapping of GFP-Wingless at the cell surface (GFP-Wingless [3]; listed as hGPC6): trapped Wingless
- effect on high target gene senseless (senseless [4]): inhibit the high target gene senseless

- lipid binding behaviour vs wild-type form [5]: No difference in lipid binding behaviour
B4: furin mutant form: Dlp^core form where both furin sites were destroyed (protein)
chain: DQFSPNCSAVTHIFQARGIDAIEIPQKPSNERVLRYCESPSVGTCCTYNMETRMAMQSRQQLEGHTKDQISRMSGILGSKATKFKDIFTALLKESRTQFNSMFIRTYGVIYERNSYVFSDLFKELETYFANGRVDLLEVMDKFFNTLYQKMFTVLNTQYTFDENYMRCVSEHMKELKPFGDVPDKLSVQIKRSFVATRTYGQALTTASEVAKKVLNVRLNADCTGALTKMQHCGACKGYTEKPCTNYCVNVIKGCLHYQHEFDSEWENFAMAMDKVAERLLGSFNIVMVVEPLNIKISEAIMNFQDSGQDITNRVFQGCGRPKLQAMKQSISPKLQGVQILNARSPVEADTLDIDETLDEAIVLQERAAAEPGSQETSAQQSQEQGVGKSGNGGGGGGGNNRRQQQRRKQQQQRRKQQNNRDDNDDDDNESGGGREPILDRIVRDIRQRVKDYKKFWSNLPHSVCSNEDIASSSDVDGMCWNGHTIDRYMHSITTEHGSNPEFTGNPASTKQTAQMASQLSHLKNAIVHLRNAYNGQDVEWSEQ
modifications: left off: Twin-Strep, C-terminal, cleaved

B5: GPC4: human glypican of Dlp family; secreted ΔGPI form (amino acids 1-487) in solubilisation assays (protein)
chain: ALLAAELKSKSCSEVRRLYVSKGFNKNDAPLHEINGDHLKICPQGSTCCSQEMEEKYSLQSKDDFKSVVSEQCNHLQAVFASRYKKFDEFFKELLENAEKSLNDMFVKTYGHLYMQNSELFKDLFVELKRYYVVGNVNLEEMLNDFWARLLERMFRLVNSQYHFTDEYLECVSKYTEQLKPFGDVPRKLKLQVTRAFVAARTFAQGLAVAGDVVSKVSVVNPTAQCTHALLKMIYCSHCRGLVTVKPCYNYCSNIMRGCLANQGDLDFEWNNFIDAMLMVAERLEGPFNIESVMDPIDVKISDAIMNMQDNSVQVSQKVFQGCGPPKPLPAGRISRSISESAFSARFRPHHPEERPTTAAGTSLDRLVTDVKEKLKQAKKFWSSLPSNVCNDERMAAGNGNEDDCWNGKGKSRYLFAVTGNGLANQGNNPEVQVDTSKPDILILRQIMALRVMTSKMKNAYNGNDVDFFDISDESSGEGSGSGCEYQQCPSEFDYNATDHAGKSANEKADS
modifications: left off: V5, internal (immediately after the signal peptide), state not stated
- trapping of GFP-Wingless at the cell surface (GFP-Wingless [3]; listed as hGPC4): trapped Wingless
- effect on high target gene senseless (senseless [4]): inhibit the high target gene senseless
